core dimer inh – inhibitors of HCV core protein dimerization, primary screen, biochemical, TR-FRET, high-throughput. actives 0.33% (n = 300,000). TR-FRET GST/Flag-core106 dimerization, 1536-well. inhibition, % at 5 µM;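 active = inhibition above the mean of all tested compounds plus 3 SD, set per screening campaign, cut at about 45% in these data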
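Test system: GST/Flag-tagged HCV core106 proteins; Medium: KF-containing HEPES buffer, pH 7.45, DTT, CHAPS, BSA; Times: compound-protein-antibody incubation 4 h at 22.5 °C; Detection: TR-FRET 671 and 617 nm emission; Benchmarks: wells lacking GST-core106 and wells with excess unlabelled core106.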
TAAR1 ag – human TAAR1 agonists, primary screen, Fluo-8 calcium fluorescence, CHO RD-HGA16 cells | vehicle wells 0%, saturating PEA agonist 100% | Trace amine-associated receptor 1 (Homo sapiens), Q96RJ0 | activation, % at 3 µM | AID 624467, 2012 | actives 0.99% (n = 360,000);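 active = activation above the mean activation of all test compounds in the run plus 3 SD, cut at about 38% in these data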
Target sequence (Q96RJ0 whole entry, looked up): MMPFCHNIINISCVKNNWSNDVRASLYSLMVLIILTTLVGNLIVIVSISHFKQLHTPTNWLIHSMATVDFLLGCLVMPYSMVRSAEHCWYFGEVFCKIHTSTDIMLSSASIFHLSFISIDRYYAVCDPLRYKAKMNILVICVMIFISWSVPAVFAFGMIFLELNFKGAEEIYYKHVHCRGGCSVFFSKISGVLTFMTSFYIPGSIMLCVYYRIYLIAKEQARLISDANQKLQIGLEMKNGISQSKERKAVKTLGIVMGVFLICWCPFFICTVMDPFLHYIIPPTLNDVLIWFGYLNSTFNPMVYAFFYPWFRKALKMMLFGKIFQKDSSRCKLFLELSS
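Assay system: CHO-derived RD-HGA16 cells with stable Gα16 and human TAAR1; timing: 17-24 h seeding, 75 min 37 °C dye, 30 min RT; read-out: % activation from peak over basal fluorescence ratio, DMSO-to-PEA scaled; measured by: kinetic Fluo-8 calcium fluorescence; benchmarks: low control DMSO, high control PEA (EC100); doses: 3 µM single concentration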
HCV NS3 hel inh – inhibitors of HCV NS3 helicase, primary screen, biochemical, Cy5 molecular beacon fluorescence; Hepatitis C virus NS3 helicase; NS3 helicase DNA unwinding; inhibition, % at 10.9 µM; actives 0.56% (n = 290,000); AID 1800, 2009;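 active = inhibition above the mean of all tested compounds plus 3 SD, set per campaign, cut at about 35% in these data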;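 also: 0% = DMSO wells and 100% = thioflavine S control wells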
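test system = hepatitis C virus NS3 helicase domain fragment enzyme | reagent = annealed dual-labelled DNA beacon duplex, ATP-started | times = 1 h at 25 °C | detection = Cy5 fluorescence, 0 and 60 min reads | read-out basis = percent inhibition from t60/t0 fluorescence ratio | control set = DMSO and thioflavine S | replication = one well per compound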
TAAR1 antag – human TAAR1 antagonists, primary screen, Fluo-8 calcium fluorescence, CHO RD-HGA16 cells | Trace amine-associated receptor 1 (Homo sapiens), Q96RJ0 | antagonist | inhibition, % at 3 µM | actives 1.5% (n = 360,000) | AID 624466, 2012;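 active = inhibition above a per-plate cutoff, the mean inhibition of test compounds on that plate plus 3 SD, cut at about 49% in these data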;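 also: 0% = DMSO plus EC80 beta-PEA response and 100% = DMSO alone without agonist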
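Test system – hTAAR1-expressing CHO RD-HGA16 cells, Gα16-coupled · Also added – β-PEA at EC80 concentration, post-compound challenge · Compound – 3 µM, single point · Incubation – dye loading 75 min at 37 °C, then 30 min room temperature · Measured by – Fluo-8 intracellular calcium dye fluorescence, real-time kinetic reads · Benchmarks – vehicle and agonist controls · Replicates – singlicate, one well per test compound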
rCAG RNA binder – binders of r(CAG) RNA repeats, primary screen, biochemical, fluorescence | r(CAG) RNA repeat, TO-PRO-1 dye displacement fluorescence | inhibition, % at 3 µM | actives 1.3% (n = 370,000) | AID 651821, 2012;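 active = inhibition above the plate cutoff, the mean of all test compounds on that plate plus 3 SD, cut at about 35% in these data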;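 also: 0% = DMSO alone and 100% = 100 µM mitoxantrone as full dye displacement; higher means more dye released from RNA so lower well fluorescence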
The depositor's hits bear a star; . = no result given. This is a sample that favours compounds with a hit; in the whole collection about 3.7% have one here.

SMILES	core dimer inh	TAAR1 ag	HCV NS3 hel inh	TAAR1 antag	rCAG RNA binder
Cn1c(=O)c2c(c3ccccc31)OC(C)(C)C=C2	.	-1	.	-18	2
COC(=O)[C@]12C[C@H](CC(=O)NCCC(C)C)C(=O)N(Cc3ccccc3)C1=C[C@H](C1CCCC1)O[C@@H]2C	.	-1	.	-34	2
COc1ccc(/C=N\NC(=O)c2ccccc2OC)cc1COc1ccccc1C	9	0	10	27	-4
CCOCCc1nnc(NC(=O)Cc2ccc(Br)cc2)s1	0	46*	19	-12	-5
O=C(N/N=C/c1ccncc1)c1cccc(NC(=O)c2ccccc2Cl)c1	8	16	-7	50*	1
O=C(NCCc1ccccc1)OCc1cn(-c2ccc(F)c(F)c2)nn1	.	.	.	.	0
CSc1ccc(NC(=O)CSc2nc3[nH]c(=O)cc(O)c3s2)cc1	.	10	.	-8	56*
CC1CCc2c(sc(NC(=O)COC(=O)C3CCCO3)c2C#N)C1 (stereo not drawn)	1	1	-4	-8	0
COCc1cccc(-c2cc(C(=O)OC)c3n(c2=O)CCC3)c1	.	.	.	.	1
CCOc1ccc(/C=C2\SC(=S)N(C(C(=O)O)c3ccccc3)C2=O)cc1OC (stereo not drawn)	6	-1	28	1	14
O=C(C(=O)N1CCN(S(=O)(=O)c2ccc(OC(F)(F)F)cc2)CC1)c1cccc(C(F)(F)F)c1	.	-2	.	-8	2
COc1ccc(C(=O)/C=C2\C(=O)Nc3ccc(Br)cc32)cc1	.	3	.	43	18
CCC(=O)c1ccc(OCC(=O)OCC(=O)N2c3ccccc3NC(=O)C2(C)C)cc1	0	13	.	52*	1
CCc1ccc(OCC(=O)N/N=C\c2ccco2)c([N+](=O)[O-])c1	54*	1	14	7	10
O=C(NCCc1cccs1)C1CCC(=O)N(CCc2cccc(F)c2)C1 (stereo not drawn)	-7	42*	6	-10	-3
CCCCOC(=O)c1ccc(Nc2ncnc3nc[nH]c23)cc1	1	1	-3	4	2
CC1CCc2[nH]c3ccc(C(=O)N(C)CC(=O)Nc4ccccc4Cl)cc3c2C1 (stereo not drawn)	.	3	.	20	0
CCCCNC(=O)c1nc(C2CCN(S(=O)(=O)c3ccc(Cl)cc3)CC2)oc1-c1ccccc1	.	0	.	1	4
Cc1ccccc1OCC(O)COc1ccccc1C	.	-1	.	1	-2
COCCn1c(C)cc(C(=O)COC(=O)c2cc3c(s2)CCC3)c1C	79*	5	22	-5	3
C/C=C/C(=O)N1CCC(C(=O)NC2CCCc3ccccc32)CC1 (stereo not drawn)	.	.	.	.	2
C/C(=N\Nc1ccc(F)cc1F)c1ccc(F)cc1	54*	.	8	.	.
Cc1nc2ccc(NC(=O)c3cc(F)cc(F)c3)cc2c(=O)[nH]1	.	.	.	.	2
N#Cc1ccccc1NC(=O)C1SC(=Nc2ccccc2)C(C(=O)Nc2ccc(Cl)cc2)=C1N (stereo not drawn)	11	3	-3	-14	37*
CC(C)Oc1ccc(C(CCN)C2CCCCC2)cc1 (stereo not drawn)	-1	47*	-76	11	9
c1ccc(C[C@H]2CN=C(Nc3ccccc3)N2CC2CCCCC2)cc1	.	41*	.	1	6
COc1cccc(Nc2nc(C(N)CC(C)C)cs2)n1 (stereo not drawn)	.	42*	.	-13	13

Screening data deposited in PubChem BioAssay by The Scripps Research Institute Molecular Screening Center.
